This is one part of a sample in which hits are shown more often than they occur.
A1 apoptosis 2: compounds inhibiting A1, read as caspase activation. 24,000 tested, under 10 active. AID 2465. MEF A1-2A-BIM cells, caspase-Glo luminescence, 3 h; percent of clofoctol response, DMSO zero. caspase activation, % (no concentration beside the values); in the data active = caspase activation above about 5.9%
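Evaluation: Caspase-3/7 activity from luminescence increase | Assay system: A1-2A-BIM mouse embryonic fibroblasts | Quantity: 2500 MEF cells/well | Medium: RPMI-1640 plus 10% FBS | Detection: Caspase-Glo 3/7 luminescence, 1 h at room temperature | Dosing: 50 nL compound per well, pinned | Timing: Cells settled overnight, compound exposure 3 h at 37 °C, 5% CO2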
INS-1E rescue: preserves ATP levels in cytokine-treated INS-1E cells; INS-1E cytokine-induced death, ATP luminescence, 48 h; normalised: neutral wells 0, positive control 100; protection from cytokine-induced ATP loss, % at 10 µM; 0.1% of 20,000 active;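 active = mean replicate protection from cytokine-induced ATP loss at least 50% and at least 75% of replicates each reaching 50%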
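Assay system – rat INS-1E insulinoma cell line · Quantity – 8000 cells per well · Buffer or medium – RPMI without phenol red, 5% FBS · Schedule – 48 h co-treatment, 10 min post-lysis read · Technique – luminescent ATP assay (CellTiter-Glo)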
T cruzi HTS: blocks T. cruzi growth inside host cells; intracellular Trypanosoma cruzi in host cells, plate reader; activity score (inhibition), % at 5.01 µM; 4.9% of 22,000 active; AID 651903; in the data active = activity score above about 55%;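 also: parasites and compound incubated about four days before reading; 0% = median of neutral control wells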
* = called active by the depositor; ? = inconclusive; . = not tested or not shown.

SMILES	A1 apoptosis 2	INS-1E rescue	T cruzi HTS
C[C@@H]1CN([C@H](C)CO)C(=O)Cc2cc(NC(=O)C3CCCCC3)ccc2O[C@H]1CN(C)Cc1ccc(-c2ccccc2)cc1	0	-27	57*
O=C(NO)c1ccc(C(=O)N/N=C/c2ccc(O)cc2Br)cc1	-3	12	-14
O=C(N/N=C/c1ccc(O)cc1O)c1ccccc1O	-11	-128	67*
O=C1O[C@@H](c2ccccc2)[C@@H](c2ccccc2)N2[C@@H](c3ccccc3OCCO)[C@]3(C(=O)Nc4ccc(C#CCCO)cc43)[C@@H](C(=O)Nc3nc4ccccc4s3)[C@H]12	0	.	.
C[C@H](CO)N1C[C@H](C)[C@H](CN(C)S(=O)(=O)c2cccc(F)c2)Oc2ncc(-c3cccc(C(F)(F)F)c3)cc2C1=O	.	.	59*
COc1ccc(NC(=O)Nc2cccc3c2O[C@H](CN(C)Cc2ccc(C(=O)Nc4ccccc4N)cc2)[C@@H](C)CN([C@H](C)CO)C3=O)cc1	.	9	37
Cc1noc(C)c1S(=O)(=O)N(C)C[C@H]1Oc2ccc(NC(=O)Nc3ccc(C(F)(F)F)cc3)cc2CC(=O)N([C@H](C)CO)C[C@@H]1C	1	.	.
O=C(CCCCCC(=O)Nc1ccccc1O)N/N=C/c1cccnc1	3	.	.
C[C@H](CO)N1C[C@H](C)[C@H](CN(C)CC2CC2)Oc2c(NC(=O)CCCCCC(=O)Nc3ccccc3N)cccc2C1=O	0	9	10
O=C(CCCCCC(=O)N/N=C/c1cccnc1Cl)NO	2	.	.
C[C@H](CO)N1C[C@H](C)[C@H](CN(C)C)Oc2ncc(-c3cccc(F)c3)cc2C1=O	.	.	71*
C=C(C)[C@@H]1CC=C(/C=N/NC(=O)c2cccc(C(=O)NO)c2)CC1	-10	-7	-4
COc1ccc(NC(=O)O[C@H]2[C@H](OC(=O)Nc3ccccc3-c3ccccc3)[C@H](OC(=O)Nc3ccccc3-c3ccccc3)[C@@H](OC)O[C@@H]2CO)cc1	-2	.	.
C[C@@H]1CCCCO[C@@H](CN(C)Cc2ccc(Cl)c(Cl)c2)[C@@H](C)CN([C@H](C)CO)C(=O)c2cc(NC(=O)Nc3ccc4c(c3)OCO4)ccc2O1	0	-21	67*
C[C@H](CO)N1C[C@H](C)[C@H](CN(C)S(=O)(=O)c2ccccc2)Oc2ncc(C#Cc3ccccc3)cc2C1=O	1	.	48
C[C@@H]1CN([C@H](C)CO)C(=O)Cc2cc(NC(=O)Nc3ccc(C(F)(F)F)cc3)ccc2O[C@@H]1CN(C)Cc1ccc(-c2ccccc2)cc1	.	-15	76*
C[C@@H]1CN([C@H](C)CO)C(=O)c2cccc(NC(=O)c3ccncc3)c2O[C@H]1CN(C)Cc1ccc2c(c1)OCO2	1	-9	87*
Cc1ccc(S(=O)(=O)N(C)C[C@H]2Oc3c(NC(=O)Nc4ccc(C(F)(F)F)cc4)cccc3C(=O)N([C@H](C)CO)C[C@@H]2C)cc1	.	-14	27
C[C@@H]1CN([C@@H](C)CO)C(=O)Cc2cc(NC(=O)CCC(F)(F)F)ccc2O[C@@H]1CN(C)Cc1ccc(C(=O)Nc2ccccc2N)cc1	.	-7	68*
C[C@H]1CN([C@@H](C)CO)C(=O)c2cccc(NC(=O)c3ccncc3)c2O[C@@H]1CN(C)Cc1ccc(Cl)c(Cl)c1	-2	-10	77*
C[C@@H]1CN([C@H](C)CO)C(=O)c2cccc(NC(=O)c3ccc(-c4nccs4)cc3)c2O[C@@H]1CN(C)Cc1ccc(C(F)(F)F)cc1	1	-23	44
COc1ccc(NC(=O)Nc2ccc3c(c2)C(=O)N([C@H](C)CO)C[C@H](C)[C@H](CN(C)C(=O)Nc2ccc(C(F)(F)F)cc2)OCCCC[C@H](C)O3)cc1	1	.	.
Cc1ccc(S(=O)(=O)N(C)C[C@H]2Oc3c(NC(=O)CCCCCC(=O)Nc4ccccc4N)cccc3C(=O)N([C@@H](C)CO)C[C@@H]2C)cc1	1	.	.
COc1ccc(S(=O)(=O)Nc2ccc3c(c2)CC(=O)N([C@@H](C)CO)C[C@@H](C)[C@@H](CN(C)Cc2ccc(C(F)(F)F)cc2)O3)cc1	-1	-26	80*
O=C(NO)c1cccc(C(=O)N/N=C/c2ccc(Br)s2)c1	-2	8	-12
SMILES	A1 apoptosis 2	INS-1E rescue	T cruzi HTS
C[C@@H]1CN([C@@H](C)CO)C(=O)c2cc(NC(=O)Nc3ccc(C(F)(F)F)cc3)ccc2O[C@@H]1CN(C)CC1CCCCC1	1	-60	70*
C=C/C=C/[C@@H]1C(=C)CN([C@@H](Cc2ccc(N=[N+]=[N-])cc2)C(=O)OC)[C@H]1[C@@H](O)Cc1ccccc1	2	.	.
C[C@@H]1CCCCO[C@H](CN(C)C(=O)Nc2ccc(C(F)(F)F)cc2)[C@@H](C)CN([C@H](C)CO)C(=O)c2cc(NC(=O)Nc3ccccc3)ccc2O1	1	-29	57*
C[C@@H]1CN([C@@H](C)CO)C(=O)c2cccc(NS(=O)(=O)c3ccc(F)cc3)c2O[C@@H]1CN(C)Cc1ccc(-c2ccccc2)cc1	0	-68	66*
C[C@H](CO)N1C[C@H](C)[C@H](CN(C)C(=O)NC2CCCCC2)Oc2ncc(C#Cc3ccccc3)cc2C1=O	?	.	52
COc1ccc(/C=N/NC(=O)CCCCCC(=O)Nc2ccccc2O)cc1OC	.	11	-3
O=S(=O)(N[C@@H]1CCCN(Cc2cccc(OCCO)c2)C1)c1cccc(F)c1	1	.	.
O=C(CCCCCCC(=O)Nc1ccccc1O)N/N=C/c1ccc(-c2ccccc2)c(F)c1	.	5	17
C[C@H](CO)N1C[C@H](C)[C@H](CN(C)C(=O)Nc2ccc(F)cc2)Oc2c(NC(=O)c3ccc(-c4nccs4)cc3)cccc2C1=O	.	14	-12
C[C@H]1CN([C@@H](C)CO)C(=O)c2cccc(NC(=O)c3ccncc3)c2O[C@@H]1CN(C)C(=O)Nc1cccc2ccccc12	1	8	5
C[C@@H]1CN([C@@H](C)CO)C(=O)Cc2cc(NC(=O)Nc3ccc(F)cc3)ccc2O[C@@H]1CN(C)Cc1ccc(Oc2ccccc2)cc1	.	0	75*
COc1ccc(NC(=O)Nc2ccc3c(c2)C(=O)N([C@H](C)CO)C[C@H](C)[C@H](CN(C)C(=O)Nc2ccc(C(F)(F)F)cc2)OCCCC[C@@H](C)O3)cc1	-1	2	55
C[C@@H]1CN([C@H](C)CO)C(=O)Cc2cc(NC(=O)Nc3ccc(F)cc3)ccc2O[C@H]1CN(C)Cc1ccc(C(=O)Nc2ccccc2N)cc1	.	1	33
Cc1ccc(S(=O)(=O)Nc2ccc3c(c2)CC(=O)N([C@H](C)CO)C[C@H](C)[C@H](CN(C)Cc2ccccc2)O3)cc1	-1	-9	41
C[C@@H]1CN([C@@H](C)CO)C(=O)c2cccc(NS(=O)(=O)c3cccs3)c2O[C@@H]1CN(C)Cc1ccc(C(=O)O)cc1	-1	2	-13
C[C@H](CO)N1C[C@H](C)[C@H](CN(C)Cc2ccc(C(=O)Nc3ccccc3N)cc2)Oc2ccc(NC(=O)Cc3ccccc3)cc2CC1=O	.	45	64*
C[C@H]1CN([C@@H](C)CO)C(=O)Cc2cc(NS(=O)(=O)c3ccc(F)cc3)ccc2O[C@@H]1CN(C)Cc1ccc(Oc2ccccc2)cc1	2	-19	66*
COc1cc(Cl)c(/C=N/NC(=O)c2ccccn2)c(Cl)c1OC	-10	5	-15
